The record followed here is ChEMBL document CHEMBL4706541, “Design and synthesis of 1H-indazole-3-carboxamide derivatives as potent and selective PAK1 inhibitors with anti-tumour migration and invasion activities” (Eur J Med Chem, 2020).

Experiment [1] addresses Serine/threonine-protein kinase PAK 5 (Homo sapiens) (UniProt Q9P286). Description: Inhibtion of recombinant human PAK5 expressed in baculovirus infected sf9 insect cells assessed as residual activity at 0.1 uM using RRRLSFAEPG as substrate preincubated for 20 min followed by [gamma33P]ATP addition and measured after 120 mins by Hotspot assay relative to control. To be noted: time 140.0 min. A digest of the protocol:
(§1)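 Radiometric HotSpot kinase assay. Kinase and substrate are combined in 20 mM Hepes pH 7.5, 10 mM MgCl2, 1 mM EGTA, 0.02% Brij35, 0.02 mg/mL BSA, 0.1 mM Na3VO4, 2 mM DTT and 1% DMSO. Compound is added and preincubated 20 min at room temperature. The reaction starts with ATP plus 33P-ATP at 10 µM final and runs 120 min at 25 °C. Filter-binding read-out, given as % activity remaining versus DMSO.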

The subject of experiment [2] is MDA-MB-231. Description: Antimigratory activity against human MDA-MB-231 cells after 24 hrs by inverted microscopic based Wound healing assay. To be noted: dose 0.25-1 µM. It counts as functional, cell-based. A digest of the protocol: (§2)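 Cells grown to confluence and scratched with a sterile pipette tip, or placed at 1×10^5 cells in serum-free DMEM with 0.1% […] in the upper part of Matrigel-coated Boyden chambers over DMEM with 10% FBS. Compound treatment for 24 h at 37 °C. Read-out is wound distance from images or the count of invaded cells on the lower filter face after fixing and staining. Data given as means ± SD.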

Experiment [3] has as its target Serine/threonine-protein kinase PAK 1 (Homo sapiens, UniProt Q13153). Description: Inhibition of PAK1 in human MDA-MB-231 cells assessed as reduction in snail protein expression at 2.5 to 20 uM after 1 to 24 hrs by Western blot analysis. Format: cell-based. To be noted: dose 2.5-20 µM, time 1-24 hrs. The gist of the method:
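Whole-cell extracts made from 1×10^6 treated cells in RIPA buffer (50 mM Tris/HCl pH 7.4, 150 mM NaCl, 1% NP-40, 0.25% deoxycholate, 1 mM EDTA, protease inhibitors). Proteins separated by SDS-PAGE, blotted to PVDF and blocked in 5% milk in TBS-T. Membranes probed for PAK1, phospho-PAK1 Ser144, Snail and actin, with β-actin as loading control. ECL detection.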

The test system of experiment [4] is MDA-MB-231. Kind of experiment: Antiinvasive activity against human MDA-MB-231 cells assessed as decrease is number of penetrated cells at 0.25 to 1 uM after 24 hrs by inverted microscopic based Transwell invasion assay relative to control. It counts as functional. More on the design: scale not given: the % may be the effect or the level left. To be noted: dose 0.25-1 µM. The gist of the method: as §2

In experiment [5] the target is Mast/stem cell growth factor receptor Kit (Homo sapiens) (UniProt P10721). Kind of experiment: Inhibition of c-Kit (unknown origin) assessed as residual activity at 0.1 uM preincubated for 20 min followed by [gamma33P]ATP addition and measured after 120 mins by Hotspot assay relative to control. To be noted: time 140.0 min. The gist of the method: as §1
Experiment [6] has as its system HCT-116. Kind of experiment: Antiproliferative activity against human HCT-116 cells assessed as growth inhibition at 1 uM after 72 hrs by Cell Titer-Glo assay relative to control. To be noted: read-out: GI. It counts as functional. The gist of the method: (§3)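 Cells kept at 37 °C in 5% CO2 and plated at 4000 per well. Treated with compound for 72 h. Viability read by CellTiter-Glo luminescence. Each compound run in duplicate, data as means ± SD.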
A general note: Cellular ATP, detected with luciferase, serves as a proxy for viable cell number.

The target of experiment [7] is Vascular endothelial growth factor receptor 2 (Homo sapiens) (UniProt P35968). Kind of experiment: Inhibition of VEGFR2 (unknown origin) assessed as residual activity at 0.1 uM preincubated for 20 min followed by [gamma33P]ATP addition and measured after 120 mins by Hotspot assay relative to control. To be noted: time 140.0 min. The gist of the method:
as §1

For experiment [8], the target named is Receptor-type tyrosine-protein kinase FLT3 (Homo sapiens) (UniProt P36888). Kind of experiment: Inhibition of FLT3 (unknown origin) assessed as residual activity at 0.1 uM preincubated for 20 min followed by [gamma33P]ATP addition and measured after 120 mins by Hotspot assay relative to control. The following applies: time 140.0 min. The gist of the method:
as §1

Experiment [9] concerns the target Serine/threonine-protein kinase PAK 2 (Homo sapiens) (UniProt Q13177). Kind of experiment: Inhibtion of recombinant human N-terminal GST/His6-tagged PAK2 (D3 to R524 residues) expressed in sf9 insect cells assessed as residual activity at 0.1 uM using RRRLSFAEPG as substrate preincubated for 20 min followed by [gamma33P]ATP addition and measured after 120 mins by Hotspot assay relative to control. The following applies: time 140.0 min. The gist of the method:
as §1

The target in experiment [10] is LIM domain kinase 1 (Homo sapiens) (UniProt P53667). Description: Inhibition of LIMK1 (unknown origin) assessed as residual activity at 0.1 uM preincubated for 20 min followed by [gamma33P]ATP addition and measured after 120 mins by Hotspot assay relative to control. The following applies: time 140.0 min. The gist of the method: as §1
The target of experiment [11] is Serine/threonine-protein kinase PAK 4 (Homo sapiens, UniProt O96013). Description: Inhibition of full length recombinant human N-terminal GST/His6-tagged PAK4 expressed in baculovirus infected sf9 insect cells using tetra LRRWSLG as substrate preincubated for 20 min followed by [gamma33P]ATP addition and measured after 120 mins by Hotspot assay.
Experiment [12] has as its target Mitogen-activated protein kinase 8 (Homo sapiens) (UniProt P45983). Kind of experiment: Inhibition of JNK1 (unknown origin) assessed as residual activity at 0.1 uM preincubated for 20 min followed by [gamma33P]ATP addition and measured after 120 mins by Hotspot assay relative to control. To be noted: time 140.0 min. A digest of the protocol: as §1
Experiment [13] addresses Serine/threonine-protein kinase B-raf (Homo sapiens) (UniProt P15056). Description: Inhibition of BRAF (unknown origin) assessed as residual activity at 0.1 uM preincubated for 20 min followed by [gamma33P]ATP addition and measured after 120 mins by Hotspot assay relative to control. The following applies: time 140.0 min. A digest of the protocol: as §1
Experiment [14] deals with Serine/threonine-protein kinase PAK 3 (Homo sapiens) (UniProt O75914). Description: Inhibtion of full length recombinant human N-terminal GST/His6-tagged PAK3 expressed in sf9 insect cells assessed as residual activity at 0.1 uM using tetra LRRWSLG as substrate preincubated for 20 min followed by [gamma33P]ATP addition and measured after 120 mins by Hotspot assay relative to control. The following applies: time 140.0 min. A digest of the protocol:
as §1

Experiment [15] deals with MDA-MB-231. Description: Antiproliferative activity against human MDA-MB-231 cells assessed as growth inhibition at 1 uM after 72 hrs by Cell Titer-Glo assay relative to control. It counts as functional. To be noted: read-out: GI. The gist of the method: as §3
Experiment [16] deals with Ephrin type-A receptor 1 (Homo sapiens) (UniProt P21709). Description: Inhibition of EPHA1 (unknown origin) assessed as residual activity at 0.1 uM preincubated for 20 min followed by [gamma33P]ATP addition and measured after 120 mins by Hotspot assay relative to control. The following applies: time 140.0 min. A digest of the protocol:
as §1

Experiment [17] has as its target Dual specificity mitogen-activated protein kinase kinase 1 (Homo sapiens) (UniProt Q02750). Description: Inhibition of MEK1 (unknown origin) assessed as residual activity at 0.1 uM preincubated for 20 min followed by [gamma33P]ATP addition and measured after 120 mins by Hotspot assay relative to control. To be noted: time 140.0 min. The gist of the method:
as §1

Experiment [18] concerns the target Serine/threonine-protein kinase 24 (Homo sapiens) (UniProt Q9Y6E0). Description: Inhibition of STK24 (unknown origin) assessed as residual activity at 0.1 uM preincubated for 20 min followed by [gamma33P]ATP addition and measured after 120 mins by Hotspot assay relative to control. The following applies: time 140.0 min. A digest of the protocol:
as §1

Experiment [19] has as its target Tyrosine-protein kinase SYK (Homo sapiens) (UniProt P43405). Kind of experiment: Inhibition of SYK (unknown origin) assessed as residual activity at 0.1 uM preincubated for 20 min followed by [gamma33P]ATP addition and measured after 120 mins by Hotspot assay relative to control. To be noted: time 140.0 min. The gist of the method: as §1
The target of experiment [20] is Voltage-gated inwardly rectifying potassium channel KCNH2 (Homo sapiens, UniProt Q12809). Kind of experiment: Inhibition of human ERG.

Active and inactive are the calls of the source. No cut-off for these calls is given here.

Serine/threonine-protein kinase PAK 4, sequence (O96013 whole entry): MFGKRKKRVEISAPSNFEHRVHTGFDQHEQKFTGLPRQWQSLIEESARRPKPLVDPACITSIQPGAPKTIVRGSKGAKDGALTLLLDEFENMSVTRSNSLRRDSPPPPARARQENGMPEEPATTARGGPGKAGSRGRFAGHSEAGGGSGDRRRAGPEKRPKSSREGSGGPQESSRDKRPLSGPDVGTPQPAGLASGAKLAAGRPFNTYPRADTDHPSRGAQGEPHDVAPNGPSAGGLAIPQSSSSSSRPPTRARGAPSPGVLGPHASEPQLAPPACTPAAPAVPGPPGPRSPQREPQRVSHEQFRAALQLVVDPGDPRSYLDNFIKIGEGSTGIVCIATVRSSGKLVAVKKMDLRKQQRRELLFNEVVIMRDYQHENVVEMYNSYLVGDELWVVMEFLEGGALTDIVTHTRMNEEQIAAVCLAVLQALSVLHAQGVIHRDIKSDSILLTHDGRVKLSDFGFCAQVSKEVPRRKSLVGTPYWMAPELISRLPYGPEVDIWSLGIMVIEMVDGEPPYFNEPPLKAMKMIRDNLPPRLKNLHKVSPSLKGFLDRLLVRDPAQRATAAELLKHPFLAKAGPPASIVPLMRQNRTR
Serine/threonine-protein kinase PAK 1, sequence (Q13153 whole entry): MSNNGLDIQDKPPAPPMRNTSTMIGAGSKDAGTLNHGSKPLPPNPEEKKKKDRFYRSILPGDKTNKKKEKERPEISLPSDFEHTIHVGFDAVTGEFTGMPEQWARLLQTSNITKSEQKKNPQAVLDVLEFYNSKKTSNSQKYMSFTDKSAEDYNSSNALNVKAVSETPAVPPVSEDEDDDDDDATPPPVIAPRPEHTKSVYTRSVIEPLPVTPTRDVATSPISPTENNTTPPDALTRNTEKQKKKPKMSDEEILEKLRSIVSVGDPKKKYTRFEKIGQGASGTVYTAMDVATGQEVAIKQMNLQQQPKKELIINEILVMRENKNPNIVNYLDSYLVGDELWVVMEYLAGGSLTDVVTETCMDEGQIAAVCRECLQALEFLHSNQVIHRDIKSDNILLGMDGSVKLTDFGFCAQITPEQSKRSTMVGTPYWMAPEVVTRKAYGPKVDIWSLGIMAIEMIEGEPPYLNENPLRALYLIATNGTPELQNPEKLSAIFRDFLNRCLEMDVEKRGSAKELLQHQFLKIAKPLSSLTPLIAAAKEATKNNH
Dual specificity mitogen-activated protein kinase kinase 1 (Homo sapiens), sequence (Q02750 whole entry): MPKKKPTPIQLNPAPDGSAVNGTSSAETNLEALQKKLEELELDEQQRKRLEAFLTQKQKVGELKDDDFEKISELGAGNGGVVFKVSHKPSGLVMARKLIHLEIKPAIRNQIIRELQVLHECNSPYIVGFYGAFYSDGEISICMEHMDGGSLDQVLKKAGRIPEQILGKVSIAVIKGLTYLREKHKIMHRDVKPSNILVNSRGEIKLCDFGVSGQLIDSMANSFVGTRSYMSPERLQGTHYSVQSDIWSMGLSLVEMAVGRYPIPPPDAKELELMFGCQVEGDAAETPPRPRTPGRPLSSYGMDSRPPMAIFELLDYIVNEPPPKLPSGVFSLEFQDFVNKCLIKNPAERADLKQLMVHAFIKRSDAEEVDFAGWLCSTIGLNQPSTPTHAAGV
Mitogen-activated protein kinase 8 (Homo sapiens), sequence (P45983 whole entry): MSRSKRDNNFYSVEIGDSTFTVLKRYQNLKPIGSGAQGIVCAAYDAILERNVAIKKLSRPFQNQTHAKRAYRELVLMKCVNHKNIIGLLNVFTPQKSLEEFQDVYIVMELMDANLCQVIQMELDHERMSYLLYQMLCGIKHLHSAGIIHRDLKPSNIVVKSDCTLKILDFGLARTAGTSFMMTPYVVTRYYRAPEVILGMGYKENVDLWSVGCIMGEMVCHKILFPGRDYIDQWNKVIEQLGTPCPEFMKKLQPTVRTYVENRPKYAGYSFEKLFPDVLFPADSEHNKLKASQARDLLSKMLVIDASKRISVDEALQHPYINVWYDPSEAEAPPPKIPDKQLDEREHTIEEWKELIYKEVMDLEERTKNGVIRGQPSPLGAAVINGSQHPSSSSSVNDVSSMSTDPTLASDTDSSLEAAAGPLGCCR
Mast/stem cell growth factor receptor Kit (Homo sapiens), sequence (P10721 whole entry): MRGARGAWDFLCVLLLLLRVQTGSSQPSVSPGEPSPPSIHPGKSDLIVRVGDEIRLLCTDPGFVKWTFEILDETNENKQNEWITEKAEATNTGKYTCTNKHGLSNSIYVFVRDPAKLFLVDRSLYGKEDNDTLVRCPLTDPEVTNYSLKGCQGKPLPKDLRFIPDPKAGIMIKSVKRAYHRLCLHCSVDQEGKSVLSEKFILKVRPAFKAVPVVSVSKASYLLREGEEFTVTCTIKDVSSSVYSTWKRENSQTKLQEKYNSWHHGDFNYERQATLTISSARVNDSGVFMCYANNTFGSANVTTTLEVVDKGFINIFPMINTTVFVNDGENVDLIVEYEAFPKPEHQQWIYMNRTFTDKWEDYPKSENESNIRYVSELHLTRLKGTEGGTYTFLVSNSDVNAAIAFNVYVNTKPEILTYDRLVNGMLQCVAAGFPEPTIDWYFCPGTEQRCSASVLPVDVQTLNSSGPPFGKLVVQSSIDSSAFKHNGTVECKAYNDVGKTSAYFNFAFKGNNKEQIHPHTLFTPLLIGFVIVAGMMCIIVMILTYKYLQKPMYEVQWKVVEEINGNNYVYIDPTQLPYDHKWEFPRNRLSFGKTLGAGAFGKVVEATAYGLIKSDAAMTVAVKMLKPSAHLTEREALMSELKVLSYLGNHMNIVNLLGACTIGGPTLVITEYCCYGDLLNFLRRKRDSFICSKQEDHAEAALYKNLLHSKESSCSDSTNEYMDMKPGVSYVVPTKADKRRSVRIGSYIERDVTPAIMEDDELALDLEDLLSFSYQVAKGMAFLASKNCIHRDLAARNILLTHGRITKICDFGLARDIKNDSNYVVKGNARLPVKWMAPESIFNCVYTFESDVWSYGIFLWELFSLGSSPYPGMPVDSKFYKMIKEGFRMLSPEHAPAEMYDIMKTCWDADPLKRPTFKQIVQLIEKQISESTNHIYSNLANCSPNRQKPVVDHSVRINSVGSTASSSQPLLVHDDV
Voltage-gated inwardly rectifying potassium channel KCNH2, sequence (Q12809 whole entry): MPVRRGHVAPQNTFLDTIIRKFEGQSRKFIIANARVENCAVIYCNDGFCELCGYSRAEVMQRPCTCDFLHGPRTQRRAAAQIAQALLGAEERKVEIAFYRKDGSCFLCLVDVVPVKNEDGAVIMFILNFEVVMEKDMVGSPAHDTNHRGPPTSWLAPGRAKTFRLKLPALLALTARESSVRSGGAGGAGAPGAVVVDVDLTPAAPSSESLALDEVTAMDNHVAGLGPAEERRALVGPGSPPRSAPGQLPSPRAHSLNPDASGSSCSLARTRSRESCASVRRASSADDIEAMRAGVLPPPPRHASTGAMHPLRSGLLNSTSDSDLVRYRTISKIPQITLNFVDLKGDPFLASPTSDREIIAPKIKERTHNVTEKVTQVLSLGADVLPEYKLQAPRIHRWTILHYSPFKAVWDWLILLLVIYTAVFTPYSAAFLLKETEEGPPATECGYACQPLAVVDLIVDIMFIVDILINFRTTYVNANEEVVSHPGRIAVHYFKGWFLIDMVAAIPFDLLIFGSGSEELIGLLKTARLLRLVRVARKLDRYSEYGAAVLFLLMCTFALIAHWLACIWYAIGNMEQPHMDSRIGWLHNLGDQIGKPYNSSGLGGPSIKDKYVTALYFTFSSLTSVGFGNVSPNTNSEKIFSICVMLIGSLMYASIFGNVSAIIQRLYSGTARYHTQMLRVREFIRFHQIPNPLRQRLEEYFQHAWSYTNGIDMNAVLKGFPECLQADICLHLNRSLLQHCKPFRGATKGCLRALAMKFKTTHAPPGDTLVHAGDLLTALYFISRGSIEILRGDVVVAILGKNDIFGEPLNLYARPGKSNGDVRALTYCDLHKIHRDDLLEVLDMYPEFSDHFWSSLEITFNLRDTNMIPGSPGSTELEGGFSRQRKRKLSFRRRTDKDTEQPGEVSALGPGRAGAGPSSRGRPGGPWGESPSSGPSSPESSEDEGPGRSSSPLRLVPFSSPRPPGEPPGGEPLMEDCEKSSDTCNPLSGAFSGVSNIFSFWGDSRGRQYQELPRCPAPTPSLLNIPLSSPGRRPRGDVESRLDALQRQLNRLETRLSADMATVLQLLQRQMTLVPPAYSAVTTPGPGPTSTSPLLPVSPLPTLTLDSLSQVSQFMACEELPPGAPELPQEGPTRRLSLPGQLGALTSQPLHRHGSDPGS
Ephrin type-A receptor 1 (Homo sapiens), sequence (P21709 whole entry): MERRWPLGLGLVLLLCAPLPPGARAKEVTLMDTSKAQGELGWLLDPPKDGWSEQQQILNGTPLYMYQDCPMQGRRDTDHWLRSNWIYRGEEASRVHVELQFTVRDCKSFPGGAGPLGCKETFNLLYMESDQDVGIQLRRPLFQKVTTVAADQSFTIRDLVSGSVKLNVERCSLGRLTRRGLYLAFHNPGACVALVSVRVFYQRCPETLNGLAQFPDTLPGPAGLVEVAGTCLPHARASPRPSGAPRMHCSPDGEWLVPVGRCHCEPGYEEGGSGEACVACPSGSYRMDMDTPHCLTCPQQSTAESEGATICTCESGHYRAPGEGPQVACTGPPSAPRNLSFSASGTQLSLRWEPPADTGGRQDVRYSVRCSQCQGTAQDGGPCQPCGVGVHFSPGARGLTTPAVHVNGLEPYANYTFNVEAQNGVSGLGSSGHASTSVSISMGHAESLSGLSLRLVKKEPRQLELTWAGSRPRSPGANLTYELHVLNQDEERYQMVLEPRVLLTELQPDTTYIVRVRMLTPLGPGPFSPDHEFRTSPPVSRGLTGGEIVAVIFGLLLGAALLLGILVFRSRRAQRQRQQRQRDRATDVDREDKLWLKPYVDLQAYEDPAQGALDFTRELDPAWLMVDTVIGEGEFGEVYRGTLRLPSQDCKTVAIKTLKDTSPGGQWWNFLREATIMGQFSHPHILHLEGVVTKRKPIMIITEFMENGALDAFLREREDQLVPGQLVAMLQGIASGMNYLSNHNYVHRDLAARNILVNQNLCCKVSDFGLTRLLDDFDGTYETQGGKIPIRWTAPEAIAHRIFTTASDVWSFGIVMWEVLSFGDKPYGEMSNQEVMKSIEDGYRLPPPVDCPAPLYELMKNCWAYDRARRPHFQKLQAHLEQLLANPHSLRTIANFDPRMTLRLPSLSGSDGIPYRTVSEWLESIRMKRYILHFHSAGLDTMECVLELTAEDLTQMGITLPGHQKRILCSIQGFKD

Take `Cc1cccn(-c2ccc(-c3ccc4c(C(=O)NCc5ccncc5)n[nH]c4c3)c(Cl)c2)c1=O`: the Activity in experiment [1] is 116%; in [2], “Dose-dependent effect”; in experiment [4], under 40%; in experiment [5], 99.2%; in [7], 92.4%; in experiment [8], 98.8%. Also, the Activity in experiment [9] was found to be 28%; in [10], 115%; in experiment [12], 72.8%; in [13], 84.4%; in experiment [14], 33.9%; in experiment [16], 91.9%. For the same molecule, the Activity stood at 84.4% in [17], 64% in experiment [18] and 94.2% in experiment [19]. For the same molecule, the inhibition entry in experiment [3] was “Active”. The inhibition of growth at 1 µM came out at 8.73% in experiment [6] and 6.31% in experiment [15]. Besides, the IC50 (as a rule, the concentration at which inhibition is half-maximal) in experiment [11] was over 10 µM; in [20], 16 µM.
